# Assay outcomes as filed in PubChem.
# procasp7 counter: procaspase-7 activators, primary screen, counter-screen for procaspase-3 activator project, biochemical, absorbance, HTS, human | activation, % at 8.5 µM | 330,000 tested, 0.093% active | Caspase-7 (Homo sapiens), P55210 | recombinant procaspase-7, Ac-DEVD-pNA absorbance 405 nm; D23A/D198A/D206A triple mutant, cannot self-cleave; scale: DMSO 0, 5 µM enzyme 100 | AID 463210, 2010;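 active = percent activation above the screen-wide mean plus 3 SD, cut at about 25% in these data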
# Target sequence (P55210 whole entry D23A/D198A/D206A): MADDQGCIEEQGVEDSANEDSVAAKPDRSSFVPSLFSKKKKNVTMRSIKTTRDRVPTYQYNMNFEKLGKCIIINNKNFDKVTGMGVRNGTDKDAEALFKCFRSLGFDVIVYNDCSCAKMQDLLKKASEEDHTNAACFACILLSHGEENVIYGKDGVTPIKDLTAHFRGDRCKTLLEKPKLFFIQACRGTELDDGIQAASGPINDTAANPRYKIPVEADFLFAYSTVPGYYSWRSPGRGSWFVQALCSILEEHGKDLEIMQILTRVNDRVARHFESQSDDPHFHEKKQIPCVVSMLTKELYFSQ
#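 buffer or medium = Zinc-free HEPES/NaCl buffer, pH 7.4 | material = Procaspase-7 triple mutant (PC-7 D3A) | input = 2 µM procaspase-7 mutant as dispensed | signal = Epi-absorbance of released pNA at 405 nm, two timepoints | timing = 1 h preincubation, 2 h reaction | replicates = singlicate compound testing | evaluation = % activation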
# PolyA inhibitor: polyadenylation inhibitors in yeast reporter cells, primary screen, luminescence, S. cerevisiae; S. cerevisiae SKY197-pL101 polyadenylation reporter, beta-gal luminescence; efflux-impaired pdr1/pdr3 knockout yeast; score 100 = 6 SD above DMSO; activity score, % at 12 µM; 300,000 tested, 0.02% active;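 active = lowest replicate activity score at least 50, where 100 means six control SD above control mean; inconclusive = lowest score under 50 but half or more replicates reach 50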;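 note: yeast exposed to compound for 9 h at 30 °C; higher score means more reporter readthrough which indicates perturbed polyadenylation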
# procasp3 activ: activators of human procaspase-3 D3A mutant, primary screen, biochemical, absorbance, PC-3 D3A mutant, single concentration | Caspase-3 (Homo sapiens), P42574 | recombinant procaspase-3 D3A, Ac-DEVD-pNA absorbance 405 nm | activation, % at 8.5 µM | 330,000 tested, 0.11% active;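 active = activation above the mean of all tested compounds plus 3 SD, cut at about 21% in these data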
#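 Test system: Procaspase-3 D3A mutant, all three cleavage aspartates alanine | Dosing: Single dose, 8.5 µM nominal compound, 0.8% DMSO | Schedule: 1 h preincubation, 2 h reaction | Technique: 405 nm absorbance of p-nitroaniline, reads at 0 and 120 min | Repeats: One well per compound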
# Rce1 inhib: yeast Rce1p protease inhibitors, primary screen, biochemical, fluorescence, cell-free homogeneous | 290,000 tested, 0.27% active | calls only | AID 2563, 2010 | CAAX prenyl protease 2 (Saccharomyces cerevisiae (strain ATCC 204508 / S288c)), Q03530 | yeast membranes, quenched prenylated peptide cleavage fluorescence;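 active = fall in fluorescence gain of 50% or more versus controls, with final raw signal at or below 3038400; inconclusive = same 50% fall but final raw signal above 3038400; inactive = fall in fluorescence gain under 50%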
# Target sequence (Q03530 whole entry, looked up): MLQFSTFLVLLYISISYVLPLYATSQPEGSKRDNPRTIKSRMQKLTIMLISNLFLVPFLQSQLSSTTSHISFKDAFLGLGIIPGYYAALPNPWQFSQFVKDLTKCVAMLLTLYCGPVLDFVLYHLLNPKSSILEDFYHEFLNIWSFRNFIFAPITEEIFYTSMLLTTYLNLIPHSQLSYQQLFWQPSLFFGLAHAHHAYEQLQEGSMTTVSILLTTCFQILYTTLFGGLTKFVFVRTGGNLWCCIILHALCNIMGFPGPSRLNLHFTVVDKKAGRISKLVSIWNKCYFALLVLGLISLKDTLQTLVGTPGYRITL
# A1 inh: caspase 3/7 activation in MEF A1-2A-BIM cells, primary screen, A1 inhibitor project, cell-based, luminescence, HTS. Caspase-Glo 3/7 luminescence, 3 h; percent of clofoctol response, vehicle zero. caspase activation, % (concentration not given with the values). 330,000 tested, 0.066% active. AID 2462, 2010;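 active = over half of replicate activation scores above 10%, or exactly half above 10 with the replicate mean above 10; inconclusive = replicate mean below 10 yet half the replicates above 10; inactive = over half of replicates below 10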
# Numbers stand for hits; 0 = inactive; ? = inconclusive; - = not tested or not shown; + = active, no number. Sampled rows, rich in hits. Any-hit rate of the full collection: about 0.48%.
SMILES,procasp7 counter,PolyA inhibitor,procasp3 activ,Rce1 inhib,A1 inh
O=C(O)c1cccc(O)c1O,0,0,0,0,0
COC(=O)CSc1nc(N)c2c3c(sc2n1)C(c1ccccc1)SC(c1ccccc1)C3 (centres undefined),0,0,0,+,16
COc1ccc(CNC(=O)c2ccc(N3CCC4(CC3)CC(c3ccc(Cl)cc3)=NO4)c(NC(=O)c3ccccc3)c2)cc1,0,0,0,0,0
COc1ccc2c(C)c(CC(=O)N3CCN(C(=O)C4COc5ccccc5O4)CC3)c(=O)oc2c1 (centres undefined),0,0,0,0,0
CC(Oc1ccc2c3c(c(=O)oc2c1)CCCC3)C(=O)NC1CC(C)(C)NC(C)(C)C1 (centres undefined),0,?,0,+,0
Nc1nnnn1/N=C/c1cccc(OCc2ccccc2Cl)c1,0,0,0,+,0
CC1(C)CC(=O)c2sc(NS(=O)(=O)c3ccc(F)cc3)nc2C1,0,0,0,0,0
CC(C)N1CCN(Cc2ccc(OCc3ccccc3)cc2)CC1CCO (centres undefined),0,0,0,+,0
CNC(=S)N/N=C/c1cn(Cc2c(F)cccc2Cl)c2ccccc12,0,0,0,+,0
CCOCCCNc1nc2c(C)cccn2c(=O)c1/C=C1\SC(=S)N(CC(C)C)C1=O,0,0,0,0,0
COc1ccc(C(=O)Nc2cccc3c2CCCC3)cc1OC,0,0,0,0,0
CCc1cc(=O)oc2c3c(cc(OCC(=O)NCCCCCC(=O)O)c12)OC(C)(C)CC3,0,0,0,+,0
COCCCNC(=O)c1cc2cc3cc(OC)ccc3nc2o1,0,0,0,+,0
CCC1CCCCN1S(=O)(=O)c1ccc(NC(=O)c2nc(S(C)(=O)=O)ncc2Cl)cc1 (centres undefined),0,0,0,0,11
NC(=O)CCCn1c(C(=O)c2cc(Cl)c(N)c(Cl)c2)c2ccc(C(F)(F)F)cc2[n+]1[O-],0,0,0,+,0
CCCCn1c(-c2sccc2C)n[nH]c1=S,0,0,0,+,0
CCN1N=C(c2cc(Cl)sc2Cl)CSC1=O,0,0,0,0,0
O=C(Nc1cc([N+](=O)[O-])ccc1Cl)C(Sc1ccccc1)c1ccccc1 (centres undefined),0,0,0,0,0
Cc1ccc(OCC(=O)Nc2ccc(S(=O)(=O)N3CCOCC3)cc2)c(Br)c1,0,0,0,+,0
CCOC(=O)c1c(N2C(=O)Nc3cc(Cl)c(Cl)cc3N2O)sc2c1CCCCC2,0,-,0,-,0
CN(CC(=O)Nc1ccccc1)CC(=O)Nc1ccccc1Cl,0,0,0,0,0
Cc1ccc(S(=O)(=O)c2cn(C)c3cc(N4CCOCC4)c(F)cc3c2=O)cc1,0,0,0,+,0
O=C(CC1CC2CCC1C2)N1CCN(S(=O)(=O)c2ccccc2C(F)(F)F)CC1 (centres undefined),0,-,0,-,8.6
Cn1c(N)c(C(=O)COC(=O)COc2cc(Cl)c(Cl)cc2Cl)c(=O)n(C)c1=O,0,-,0,-,0
Cc1ccc2nc(/C(C#N)=C\c3ccc([N+](=O)[O-])o3)[nH]c2c1,0,-,0,0,0
SMILES,procasp7 counter,PolyA inhibitor,procasp3 activ,Rce1 inhib,A1 inh
N=c1c(C(=O)NCc2ccc(F)cc2)cc2c(=O)n3ccccc3nc2n1Cc1cccnc1,0,0,0,+,0
C=C1CCC2C(C)(C)[C@@H](O)CC[C@@]2(C)[C@@H]1COc1ccc2ccc(=O)oc2c1 (some centres undefined),0,0,0,0,0
O=C(NC(Cc1ccccc1)C(=O)O)/C(=C/c1cccc([N+](=O)[O-])c1)NC(=O)c1cccc(Br)c1 (centres undefined),0,0,0,0,0
COC(=O)C1C(O)=C(C=Nc2ccccc2)C(=O)CC1(C)C (centres undefined),0,0,0,0,0
CC1=C/C(=N\NC(=O)c2ccc(O)cc2)CC1,0,0,0,0,0
O=C1c2cccc3c(O)ccc(c23)C(=O)N1Cc1ccccc1,0,0,0,0,0
Cc1cccc(-c2oc3ccccc3c2C#CCCO)c1,0,0,0,+,0
CC(C)CC(=O)Nc1ccc2oc(-c3cccnc3)nc2c1,0,0,0,+,0
NCCCn1c(C(=O)c2cc(Cl)c(N)c(Cl)c2)c2ccc(C(F)(F)F)cc2[n+]1[O-],0,0,0,+,0
O=C(O)Cn1cc(F)c(=O)[nH]c1=O,0,0,0,0,0
O=C(CCC(=O)Nc1nnc(C2CCCCC2)s1)NCc1ccc(F)cc1,0,0,0,0,0
COc1ccccc1NC(=O)/C(=C\c1cccnc1)NC(=O)c1ccccc1,0,0,0,-,0
CC(=O)c1c(COC(=O)c2ccccc2)nc2ccccc2[n+]1[O-],0,0,0,0,0
Cc1ccc(S(=O)(=O)N2CCN(C(=O)c3cc4c(C)nn(-c5ccccc5)c4s3)CC2)cc1,0,0,0,+,0
Clc1ccc(CN2CCc3c([nH]c4ccccc34)C2)cc1Cl,0,0,0,+,0
O=C(OCC(=O)N1CCN(C(=O)c2ccco2)CC1)c1ccc(Cl)nc1,0,-,0,-,0
COC(=O)CSc1nc(N)c2c3c(sc2n1)CCCC3,0,0,0,0,0
Cc1ccccc1S(=O)(=O)c1cc(C#N)c(=O)[nH]c1N,0,0,0,+,0
CCN(CC(=O)Nc1c(F)cccc1F)C(=O)/C=C/c1ccc(C)cc1,0,-,0,-,11.7
Cc1nc2ccc(NC(=O)Cc3ccc4c(c3)OCCO4)cc2s1,0,84.3,0,0,0
COc1ccc(CSc2ccc(-c3nc4ccccn4c3NCc3ccccc3)cc2OC)cc1,0,0,0,+,0
O=C(NCc1ccc2c(c1)OCO2)C1CCN(c2ncccn2)CC1,0,0,0,0,5.2
O=C(Cn1[nH]c(=O)c2ccccc2c1=O)OCC(=O)N1CCc2ccccc2C1,0,0,0,0,8.3
O=C(CN1C(=O)/C(=C\c2cccc(Br)c2)Oc2ccccc21)NCC1CCCO1 (centres undefined),0,0,0,+,0
O=c1oc2ccccc2cc1-c1nc2ccccc2o1,0,-,0,0,0
CCN1CCN(CC(O)COc2ccc(C)c(C)c2)CC1 (centres undefined),0,0,0,0,0
